Screening results as filed in PubChem.
KCNK9 inh: blocks the human KCNK9 two-pore domain potassium channel; B-score at 10 µM; Q9NPC2; HEK293 KCNK9, FluxOR thallium flux fluorescence; active compounds read low; hit rate 1.2% among 310,000; AID 488922;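 active means ratio B-score over 3 SD below the library mean, with starting fluorescence within 5 SD of its mean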;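 further: negative B-score means less thallium flux so channel inhibition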
hERG rescue: compounds protecting human hERG from proarrhythmic drug block; AID 1511; hit rate 0.51% among 310,000; Q12809; CHO-hERG, FluxOR thallium flux, dofetilide IC70 present; activation (rescue from dofetilide block), less the hit threshold, % at 10 µM;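 active means activation above the mean of controls blocked by dofetilide plus 5 SD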;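 further: thallium influx through hERG after potassium depolarization seen as dye fluorescence rise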
Target sequence (Q12809 whole entry, looked up): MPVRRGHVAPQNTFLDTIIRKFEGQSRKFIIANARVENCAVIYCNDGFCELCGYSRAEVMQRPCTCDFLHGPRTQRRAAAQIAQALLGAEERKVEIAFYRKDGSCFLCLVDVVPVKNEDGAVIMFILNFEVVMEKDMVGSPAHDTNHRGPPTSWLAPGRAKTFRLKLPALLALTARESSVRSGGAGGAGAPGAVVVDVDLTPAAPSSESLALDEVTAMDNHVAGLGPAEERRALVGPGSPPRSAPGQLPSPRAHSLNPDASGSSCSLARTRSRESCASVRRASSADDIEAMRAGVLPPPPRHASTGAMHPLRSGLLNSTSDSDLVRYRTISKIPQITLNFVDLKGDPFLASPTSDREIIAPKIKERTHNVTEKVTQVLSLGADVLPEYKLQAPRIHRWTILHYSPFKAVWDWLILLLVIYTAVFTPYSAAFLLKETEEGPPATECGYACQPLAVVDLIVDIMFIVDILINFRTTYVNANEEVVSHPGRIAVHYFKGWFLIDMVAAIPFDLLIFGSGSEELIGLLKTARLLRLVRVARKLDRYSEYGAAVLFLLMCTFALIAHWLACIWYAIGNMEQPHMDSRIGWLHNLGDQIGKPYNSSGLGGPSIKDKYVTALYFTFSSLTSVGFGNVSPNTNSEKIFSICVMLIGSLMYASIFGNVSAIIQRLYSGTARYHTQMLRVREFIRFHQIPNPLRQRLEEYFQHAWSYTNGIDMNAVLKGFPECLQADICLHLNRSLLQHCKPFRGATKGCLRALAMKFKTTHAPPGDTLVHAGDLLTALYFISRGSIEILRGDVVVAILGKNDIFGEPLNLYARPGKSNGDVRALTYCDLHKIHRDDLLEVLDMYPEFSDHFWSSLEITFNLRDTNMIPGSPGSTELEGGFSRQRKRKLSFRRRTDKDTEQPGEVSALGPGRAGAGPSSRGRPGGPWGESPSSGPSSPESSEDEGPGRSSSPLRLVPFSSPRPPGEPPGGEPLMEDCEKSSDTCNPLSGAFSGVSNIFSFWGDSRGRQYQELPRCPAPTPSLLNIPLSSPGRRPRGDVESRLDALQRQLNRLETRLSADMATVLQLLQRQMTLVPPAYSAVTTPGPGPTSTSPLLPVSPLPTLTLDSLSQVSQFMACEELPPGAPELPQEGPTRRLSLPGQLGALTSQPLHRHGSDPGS
KCNQ1 block: inhibitors of human KCNQ1 potassium channel; CHO-K1 KCNQ1, FluxOR thallium flux fluorescence; active compounds read high; P51787; hit rate 1.3% among 310,000; B-score at 10 µM;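 active means compounds whose thallium flux B-score, printed positive for inhibition, exceeds three library SD while starting fluorescence stays within three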;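 further: channel opened by potassium depolarization with thallium stimulus after 20 min compound exposure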
KCNQ1 pot: human KCNQ1 channel potentiation or activation; P51787; CHO-K1 KCNQ1, thallium flux FluxOR fluorescence; active compounds read high; B-score at 10 µM; hit rate 0.35% among 310,000; AID 2648;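 active means fluorescence ratio B-score, a plate-corrected score, at least three library SD, with initial intensity B-score within 5 SD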
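Medium – assay buffer, equal DMSO in all wells · Material – CHO-K1 cell line with stable KCNQ1 potassium channel expression · Signal – kinetic FluxOR thallium fluorescence, 10-s 1-Hz baseline, 110-s post-stimulus read · Compound – single concentration per compound, DMSO matched to controls · Schedule – 37 °C overnight plating, 90-min dark dye load, 20-min compound pretreatment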
KCNK3 inh: human KCNK3 channel inhibition, primary screen. B-score at 10 µM. hit rate 0.84% among 340,000. AID 602410. CHO-KCNK3 thallium flux, FluxOR fluorescence; active compounds read low. O14649;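 active means B-score under library mean minus 4 SD, starting fluorescence ratio at most library mean plus 5 SD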;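 further: more negative B-score means stronger inhibition of thallium flux through KCNK3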
* = called active by the depositor; i = inactive; x = not tested or not shown. A selection: hits, their analogues and other compounds. The true share with any hit is near 3.1%.

SMILES | KCNK9 inh | hERG rescue | KCNQ1 block | KCNQ1 pot | KCNK3 inh
Cc1cc(C)cc(OCC(=O)NNC(=O)c2cc3ccccc3o2)c1 | i | -0.2 | i | 8* | i
CCOc1ccc2[nH]c(C(=O)N/N=C/c3ccccc3OC)cc2c1 | -7.92* | -7.5 | i | i | i
OC(CNCc1ccc(Cl)cc1)(c1ccccc1)c1ccc(F)cc1 (configuration not stated) | -7.58* | -18.4 | i | i | i
CCOc1ccc(C(=O)NNC(=O)CNC(=O)c2ccc(C)s2)cc1OC | x | x | x | x | i
Oc1cccc2oc(=S)[nH]c12 | x | x | x | x | i
CN(C)c1ccc2c3c(cccc13)C(=O)N(c1ccccc1)C2=O | i | -11.7 | i | i | x
Cc1ccc(C(=O)Nc2ccc(C(=O)N3CCCCC3C)cc2)cc1 (configuration not stated) | i | -1.3 | i | i | i
Cc1nc2ccccc2c2oc(C(=O)Nc3ccc(C(C)C)cc3)cc12 | i | -8.2 | 9* | i | i
CCCC(c1nnnn1CC1CCCO1)N1CCN(c2nc3ccccc3s2)CC1 (configuration not stated) | i | -7.2 | i | i | i
CCOC(=O)c1ccc(-c2c(-c3ccc4c(c3)OCO4)noc2-c2ccsc2)cc1F | i | -12.8 | i | i | i
O=C(O)CCCCCn1c(SCC(=O)c2ccc(O)c(O)c2)nc2ccsc2c1=O | i | -11.8 | i | i | i
CC1C(=O)N2CCCc3cc(NC(=O)CC(C)(C)C)cc1c32 (configuration not stated) | i | -5.2 | i | i | i
CN(C)c1ccc2c(c1)OC(N)=C(C#N)C2c1cccc(F)c1 (configuration not stated) | -6.75* | -20.8 | i | i | -10.8*
COC(=O)c1sc(NC(=O)c2oc3ccccc3c2C)nc1C | i | -2.4 | i | i | i
Cc1ccc(-n2ncc3c(=O)n(CC(=O)N4CCN(c5ccccc5F)CC4)cnc32)cc1C | i | 0.0 | i | 7* | i
O=C(CSCC(=O)N1CCCCC1)Nc1nc(-c2ccccc2)c(-c2ccccc2)s1 | x | x | x | x | -10.9*
Oc1c(N=NC(=S)Nc2ccccc2F)c2ccccc2n1Cc1ccccc1 | i | 58.8* | i | 10* | i
O=C(O)c1ccccc1Sc1c([N+](=O)[O-])cc(C(F)(F)F)cc1[N+](=O)[O-] | i | -6.5 | i | i | i
CCN(C(=O)c1ccc(C(C)(C)C)cc1)c1nnc(Cn2nnc3ccccc32)s1 | i | -20.5 | 7* | i | i
CCCCCNCC(=O)Nc1cc(C(F)(F)F)ccc1OCCOC | -8.47* | -10.6 | i | i | i
CCCc1nnc(SCC(=O)N2C(C)CCCC2C)n1CC1CCCO1 (configuration not stated) | i | -6.2 | i | i | i
COC(=O)c1ccc(OC(=O)CCN2c3ccccc3Sc3ccccc32)cc1 | -7.51* | -11.2 | i | i | i
Cc1ccc(C2C(C#N)=C(N)OC3=C2C(=O)CC(C)(C)C3)s1 (configuration not stated) | i | -1.9 | i | 9* | i
O=C(O)C1C2CCC(O2)C1C(=O)Nc1ccc(Br)cc1F (configuration not stated) | i | 0.8 | i | i | i
COc1ccccc1NC(=O)Nc1nc(CC(=O)Nc2ccc(OC)c(OC)c2)cs1 | i | -12.3 | i | i | i
SMILES | KCNK9 inh | hERG rescue | KCNQ1 block | KCNQ1 pot | KCNK3 inh
NNC(=O)c1ccc(Cn2cc(Cl)cn2)cc1 | i | -3.1 | i | i | i
O=C1c2ccccc2C2(c3cc(C(F)(F)F)cc(C(F)(F)F)c3)NCCN12 (configuration not stated) | i | -7.6 | i | 14* | i
Cc1cc(=O)n2[nH]c(C)c(-c3ccccc3)c2n1 | i | -2.7 | i | i | i
Cc1ccc(CSCCNC(=O)CCSc2ccccc2)cc1 | i | -8.9 | i | i | i
O=S(=O)(Nc1ccc(O)c2ccccc12)c1ccc(Br)cc1 | i | 30.1* | i | i | x
CC1=CC(=C(C#N)c2nc3ccccc3s2)C=C(C)N1Cc1ccco1 | i | -7.3 | i | i | -13.2*
O=C(Nc1ccc(Br)c2ccccc12)c1ccc2ccccc2c1O | i | -27.6 | 7* | i | i
CC(OC(=O)CC(C)c1ccccc1)C(=O)Nc1ccc(Cl)cn1 (configuration not stated) | x | x | x | x | i
COC(=O)c1cc2ccsc2n1Cc1nc(-c2cccc(Cl)c2)oc1C | -7.33* | -1.4 | i | i | i
